Consider 70 compounds from ChEMBL document CHEMBL4513216, “Probing the Open Global Health Chemical Diversity Library for Multistage-Active Starting Points for Next-Generation Antimalarials” (ACS Infect Dis, 2020).

This data set is described as follows: Toxicity liver stage against HepG2, at 10uM. The data set is classed as cell-based. Details: test concentration 10 uM, cell line HepG2-A16-CD81EGFP. Conditions: human, HepG2-A16-CD81EGFP cells; read-out: INHIBITION
The method in brief: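 Uninfected HepG2-A16-CD81EGFP cells, 3 × 10^3 per well, 1536-well, plated on prespotted compound at 10 μM final, parasite-free screening media added to match infected plates; puromycin 10 μM positive, DMSO 0.5% negative; run in parallel with 48 h PbLuc assay at 37 °C, 5% CO2; viability by CellTiter-Glo luminescence, normalized to controls.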
On to `Cc1c(Cl)cccc1NC(=O)c1nc[nH]n1`, for which the cytotoxicity at 10 µM is -7.93%.
As for `CS(=O)(=O)c1ccc(O[C@H]2COCCN(C(=O)c3ccno3)C2)cc1`, the figure is 0.0962%; as for `CC(C)c1sc(Cl)nc1C(=O)N1CCN(c2ccccc2)CC1`, -87.6%; as for `COc1ccc(F)cc1S(=O)(=O)N1CCC(OC)CC1`, -3.97%.
As for `CS(=O)(=O)C1CCN(S(=O)(=O)c2ccc(F)c(F)c2)CC1`, the figure is -10.4%; as for `COc1cc(N2C[C@H]3CN(C(=O)c4cnccn4)C[C@H]3C2)ncn1`, -141%; as for `COc1nn(C)c2c1CCCN(S(=O)(=O)c1cccs1)C2`, -112%.
`CCNC(=O)N1CCC2(C1)c1ccccc1S(=O)(=O)N2CCOC` (stereo not given): the cytotoxicity at 10 µM was -151%.
On to `COC(=O)c1cc2c(OC)c(C)c(OC)cc2[nH]1`, for which the cytotoxicity at 10 µM is -12.8%.
As for `O=C(c1cscn1)N1C[C@@H]2[C@@H](C1)OCC(=O)N2CC1CCCC1`, the figure is -10.2%; as for `CCNC(=O)c1ncn2c1CN(C)S(=O)(=O)c1ccccc1-2`, -10.1%.
As for `COC[C@H]1CCC[C@]12CN(C(=O)NCc1ccccc1)CCO2`, the figure is -11.6%; as for `CCN(CC)CCCNC(=O)C(C)n1cc(Br)cn1` (stereo not given), -3.33%; as for `COCc1nc(N(C)C)ncc1C(=O)NC(C)C`, 12.8%.
On to `CC(C(=O)N1CCc2ccccc2C1)n1cc(Br)cn1` (stereo not given), for which the cytotoxicity at 10 µM is -8.77%.
As for `O=C(c1ccccc1F)N1CCCC1Cn1c(=O)oc2ccccc21` (stereo not given), the figure is 4.49%.
Consider `O=C1N[C@H]2OCCC[C@H]2[C@H](c2ccc(C(=O)O)cc2)N1`, for which the cytotoxicity at 10 µM is -2.51%.
Next, `CC(=O)Nc1ccc(CCC2(NC(=O)C3CCCO3)CCCCC2)cn1` (stereo not given): 1.6%; `Nc1nccnc1CC1CCCN(Cc2cccc3[nH]ccc23)C1` (stereo not given): 0.994%; `Cc1cc(C2CCCN2C(=O)c2csc(-c3cnn(C)c3)n2)on1` (stereo not given): 15.6%.
As for `CC(Oc1ccc(C(=O)NCCNS(C)(=O)=O)cn1)c1ccccc1` (stereo not given), the figure is 7.44%; as for `O=C(CCc1ccc(C(F)(F)F)cc1)N1CCCS1(=O)=O`, 4.37%.
As for `CCNc1cc2c(nn1)CCN(C(=O)C1Cc3ccccc3S1)C2` (stereo not given), the figure is -1.4%; as for `O=C(Cn1cccc2oc(=O)nc1-2)NCC1Cc2ccccc2O1` (stereo not given), -7.79%; as for `CC(C)c1nc(C2CCCN(C(=O)CN(C)S(C)(=O)=O)C2)no1` (stereo not given), -0.304%.
For `CN(CC(=O)N1CCN(c2cnccn2)CC1)c1ccc(Cl)cn1`, the cytotoxicity at 10 µM was -0.487%.
Next, `Cc1nnc2n1CCN(C(=O)c1ccn(-c3cccc(F)c3)n1)C2`: -144%; `CCc1nnc2n1CCN(C(=O)c1cn(-c3ccccc3)nn1)C2`: -141%.
On to `CC(C)c1ncncc1C(=O)NCCN1CCOCC1`, for which the cytotoxicity at 10 µM was -0.103%.
`Cc1cc(C(=O)NC2CCN(CC(N)=O)CC2)nn1C(C)(C)C`: the cytotoxicity at 10 µM was -5.22%.
Take `Cc1ccc(CNC(=O)NC(C)CCS(C)(=O)=O)cc1F` (stereo not given): the cytotoxicity at 10 µM is -146%.
As for `CCC(CNS(C)(=O)=O)Oc1ccccc1C` (stereo not given), the figure is 17.3%; as for `CCN(C(=O)CN1CCC(c2ccccc2)C1)C1CC1` (stereo not given), 9.4%; as for `O=C(c1ccc(Sc2ccccn2)cc1)N1CCCSCC1`, 11.5%.
Next, `CC(C)N(Cc1ccccn1)C(=O)CCOc1cccc(F)c1`: 4.58%; `Cc1cccc(CN(Cc2ccccn2)S(=O)(=O)N(C)C)c1`: -1.74%.
As for `CCOC(=O)NC1CCCN(Cc2ccc(-n3cncn3)c(C)c2)C1` (stereo not given), the figure is 2.12%.
`Cc1nnc(SCCC(=O)N(C)Cc2c(F)cccc2Cl)[nH]1`: the cytotoxicity at 10 µM was found to be 1.69%.
Next, `O=C(c1cnc2[nH]c(=O)[nH]c(=O)c2c1)N1CCCC1C1CCCCC1` (stereo not given): -5.94%; `COCCn1cc(C(=O)N2CCCC2c2cccc(F)c2)ccc1=O` (stereo not given): -3.48%; `Cc1cnc(NC(=O)N2CCCC2)s1`: -13.6%.
Next, `CCCS(=O)(=O)NCc1cccnc1OCC`: -7.87%.
For `O=C(CN(Cc1ccccc1)CC1CCOCC1)Nc1nccs1`, the cytotoxicity at 10 µM is -13.5%.
Next, `CCOc1ncccc1NC(=O)c1cc(C)c(C)s1`: -2.96%.
Take `O=C(NC1CC1)N1C[C@@H]2CCN(C(=O)c3cscn3)[C@@H]2C1`: the cytotoxicity at 10 µM is -0.025%.
As for `Cc1nnc([C@@]23CCO[C@@H]2CCN(Cc2cccc4ccccc24)C3)o1`, the figure is -103%.
For the compound `O=C(c1ncccn1)N1C[C@@H]2CN(Cc3cccnc3)CCO[C@@H]2C1`, the cytotoxicity at 10 µM was determined as 7.67%.
As for `Cc1ccc2c(c1)SCC(=O)N2CC(=O)N1CCCC1c1cc(C)on1` (stereo not given), the figure is 1.28%; as for `CSCC(=O)N1C[C@H](c2ccc(C)o2)[C@@H](N)C1`, 6.6%; as for `CCOc1ccc2[nH]c(=O)c(CN3CCC(N4CCCC4)CC3)cc2c1`, -7.83%.
As for `CCC1CN(Cc2nnc(C3CC3)o2)CCC(=O)N1Cc1ccccc1` (stereo not given), the figure is 0.0723%; as for `O=C(O)C1CN(Cc2cccc(-c3ccccn3)c2)CCO1` (stereo not given), -10.5%; as for `CCc1nccn1CCCNC(=O)c1cnn(-c2ccccc2OC)c1`, -17.1%.
For the compound `CCC(=O)N1CCCC(C(=O)N2CCN(c3cnn(C)c(=O)c3)CC2)C1` (stereo not given), the cytotoxicity at 10 µM stood at 3.98%.
Regarding `O=C(c1cccc(Cl)c1F)N1CCOC2(CNCCOC2)C1` (stereo not given), the cytotoxicity at 10 µM was -2.06%.
Next, `Cc1cncc(C(=O)N2CCC(Cn3cc(-c4ccsc4)nn3)CC2)c1`: -6.69%.
Regarding `O=C(NCCn1ccnc1)N1CCCC1c1ccc2c(c1)OCCO2` (stereo not given), the cytotoxicity at 10 µM is -8.16%.
As to `Cc1cc(C)n(CC2CN(CC(=O)NCc3ccccn3)CCO2)n1` (stereo not given), the cytotoxicity at 10 µM is -5.07%.
Consider `CS(=O)(=O)c1ccc(CNC(=O)N2CCC(c3ccccc3)CC2)cc1`, for which the cytotoxicity at 10 µM was -0.884%.
Regarding `Cc1cnn(CC(C)NCc2ccc(-n3cccn3)cc2)c1` (stereo not given), the cytotoxicity at 10 µM is 1.44%.
As for `Cc1ccc(C(=O)NC2CCN(C(=O)Nc3ccccn3)CC2)o1`, the figure is 4.86%.
Next, `CCc1ccc(C(=O)N2CCCC(c3noc(CC)n3)C2)o1` (stereo not given): -3.97%; `Cc1c(C(=O)N2CCOCC2)n(C)c2ccc(Cl)cc12`: -0.244%.
Next, `COCCNC(=O)[C@H]1C[C@@H]2CCN(Cc3ccncc3)C[C@H]2O1`: 2.6%; `Cc1cccc(S(=O)(=O)N2CC[C@H]3CO[C@H](CN(C)C)[C@H]3C2)c1`: -92.1%; `O=C([C@@H]1C[C@H]2[C@H](CCN2Cc2nccs2)O1)N1CCOCC1`: -8.66%.
As to `CN1CCC(c2nnc3ccc(C(=O)NC4CCCC4)cn23)C1` (stereo not given), the cytotoxicity at 10 µM is -1.37%.
As for `COCC1CC2(CCN(Cc3ccoc3)CC2)CN1C(C)C` (stereo not given), the figure is 0.803%.
Consider `O=C(NC1CCCC1)[C@H]1C[C@H]2OCC[C@H]2N(Cc2ccoc2)C1`, for which the cytotoxicity at 10 µM was -77.3%.
Next, `c1csc(CN2CCCn3cnc(COCC4CC4)c3C2)c1`: -74.6%.
